Measured values reported in the M2OR odorant receptor database.

Assays:
Details in all cases: stereoisomer not certain
UniProt Q8VGU3 = biological target: T1, UniProt Q8VGU3
T1 sequence (whole entry): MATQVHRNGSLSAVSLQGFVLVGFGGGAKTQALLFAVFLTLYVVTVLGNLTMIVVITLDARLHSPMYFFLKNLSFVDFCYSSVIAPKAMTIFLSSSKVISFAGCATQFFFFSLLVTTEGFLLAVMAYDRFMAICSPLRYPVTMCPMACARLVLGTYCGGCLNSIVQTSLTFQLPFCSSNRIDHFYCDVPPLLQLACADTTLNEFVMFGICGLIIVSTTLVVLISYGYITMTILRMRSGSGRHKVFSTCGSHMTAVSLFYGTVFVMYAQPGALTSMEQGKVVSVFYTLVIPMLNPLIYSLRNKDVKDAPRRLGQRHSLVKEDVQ
Outline: (§1)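 Transient luciferase assays in mammalian cell lines were common, though methods varied by source. The values come from published papers and their supplementary material, with extra details from the original authors when needed. Responsive refers to a measured signal the original authors judged statistically different from baseline, and non-responsive (inactive) to the remainder.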

UniProt Q8VGV7 = biological target: T2, UniProt Q8VGV7
T2 sequence (whole entry): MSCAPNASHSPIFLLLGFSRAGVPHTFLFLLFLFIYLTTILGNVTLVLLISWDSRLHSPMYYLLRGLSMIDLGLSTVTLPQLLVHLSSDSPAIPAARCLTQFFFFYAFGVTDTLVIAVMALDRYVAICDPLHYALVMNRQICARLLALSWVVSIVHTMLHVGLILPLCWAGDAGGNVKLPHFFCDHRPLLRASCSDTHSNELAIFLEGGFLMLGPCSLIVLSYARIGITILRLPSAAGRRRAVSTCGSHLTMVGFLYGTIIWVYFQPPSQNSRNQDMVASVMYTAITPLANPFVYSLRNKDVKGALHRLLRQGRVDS
Outline: as §1

UniProt Q8VGX3 = biological target: T3, UniProt Q8VGX3
T3 sequence (whole entry): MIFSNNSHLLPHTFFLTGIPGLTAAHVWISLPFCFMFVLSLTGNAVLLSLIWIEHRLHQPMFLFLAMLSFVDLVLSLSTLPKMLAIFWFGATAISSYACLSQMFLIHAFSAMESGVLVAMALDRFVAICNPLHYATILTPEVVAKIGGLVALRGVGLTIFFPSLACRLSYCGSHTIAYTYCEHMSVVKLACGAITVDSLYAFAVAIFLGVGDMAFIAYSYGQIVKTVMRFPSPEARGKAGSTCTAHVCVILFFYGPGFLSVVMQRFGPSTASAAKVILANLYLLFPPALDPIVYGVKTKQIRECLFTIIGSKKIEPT
Outline: as §1

UniProt Q8VGX5 = biological target: T4, UniProt Q8VGX5
T4 sequence (whole entry): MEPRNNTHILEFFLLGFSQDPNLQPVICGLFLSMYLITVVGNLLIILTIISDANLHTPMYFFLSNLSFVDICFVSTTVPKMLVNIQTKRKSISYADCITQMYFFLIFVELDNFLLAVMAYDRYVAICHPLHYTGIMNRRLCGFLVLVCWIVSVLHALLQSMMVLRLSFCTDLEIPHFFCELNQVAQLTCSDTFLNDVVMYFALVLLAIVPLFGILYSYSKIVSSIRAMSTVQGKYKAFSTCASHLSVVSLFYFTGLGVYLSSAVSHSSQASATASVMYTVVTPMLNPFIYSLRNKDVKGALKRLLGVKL
Outline: as §1
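Further: active if original authors judged signal statistically different from baseline.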

SMILES | odorant receptor agonist call (UniProt Q8VGU3) | odorant receptor agonist call (UniProt Q8VGV7) | odorant receptor agonist call (UniProt Q8VGX3) | odorant receptor agonist call (UniProt Q8VGX5)
Cc1occc1SSc1ccoc1C | inactive | inactive | inactive | inactive
OCCc1ccccc1 | inactive | inactive | inactive | active
COC(OC)c1ccccc1 | inactive | inactive | inactive | inactive
CC(=O)OCCc1ccccc1 | inactive | active | inactive | inactive
CCc1nccnc1CC | inactive | inactive | inactive | inactive
O=C(O)CCCCCBr | inactive | inactive | inactive | inactive
O=C(O)C1CCC1 | inactive | inactive | inactive | inactive
CC1CC=CCCCCCCCCCC(=O)C1 (centres undefined) | inactive | inactive | inactive | inactive
CCC(C)c1nccnc1OC (centres undefined) | inactive | inactive | inactive | active
C=CC(C)=CCC=C(C)CCC=C(C)C | inactive | inactive | inactive | inactive
CCN(CC)CC | inactive | inactive | inactive | inactive
